Assay outcomes as filed in PubChem BioAssay.
EWS-Fli inh – EWS/Fli transcriptional activity inhibition | A673 NR0B1-luciferase reporter, viability-normalised | AID 651661 | 0.67% of 350,000 active | inhibition, % at 12.6 µM;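 active = mean inhibition of at least 50% after viability correction, with every replicate also passing that limit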;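 note: firefly luciferase signal divided by Alamar Blue viability fluorescence both relative to DMSO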
PGC1a acetyl inh – PGC1a acetylation modulation, inhibitor mode; U2OS PGC1a acetylation, AlphaScreen anti-acetyl-lysine; with virally co-expressed GCN5 acetyltransferase; inhibition, % at 15.6 µM; 0.17% of 350,000 active; AID 651687;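 active = every replicate shows inhibition of at least 40%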
CFTR F508del cor – CFTR F508del correction in bronchial cells; 0.36% of 350,000 active; activity (quench increase), % at 7.58 µM; AID 720511; CFBE cells, YFP halide quenching; stimulated with forskolin plus potentiator P3; % fluorescence drop versus neutral controls;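 active = mean added fluorescence quench of at least 8% versus neutral control, with both replicates also reaching 8%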;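 note: cells transiently co-express mutant CFTR-F508del with the halide-sensitive YFP; corrector assay measuring rescue of mutant channel to the surface after 24 h compound exposure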
PAX8 inh HTS – inhibitors of PAX8 transcriptional activity in RMG-I cells | RMG-I TPO-luciferase reporter, SteadyGlo, 24 h | inhibition, % at 12.6 µM | 1.2% of 360,000 active | AID 652154;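 active = mean replicate inhibition at least 60% with every replicate also reaching 60%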;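 note: luciferase light reporting Pax8 driven TPO promoter activity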
FN deposition inh – fibronectin deposition inhibition. AH1F fibroblasts, Alexa488-fibronectin deposition fluorescence, overnight. inhibition, % at 12.6 µM. 0.086% of 350,000 active. AID 743247;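 active = mean inhibition across replicates of 30% or more, regardless of how many single replicates reach that level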
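Measured by – fluorescence 485/525 nm · System – AH1F fibroblast monolayer, labelled fibronectin deposition · Amount – 10000 cells per well · Buffer or medium – serum-reduced DMEM (2% serum) · Doses – single dose, pinned · Also added – fluorescent fibronectin at 24 nM final · Schedule – 1 h cell attachment, overnight exposure to compound and label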
Env fusion inh – HIV envelope-mediated fusion inhibition; inhibition, % at 12.3 µM; HeLa-JRFL Env/CEM21 cell fusion, luciferase; 1.1% of 360,000 active; AID 651610;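 active = mean replicate inhibition score of at least 50 and every replicate individually at or above 50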
Numbers stand for hits; 0 = inactive; ? = inconclusive; - = not tested or not shown; [ ] = remark or other dose. This is a sample that favours compounds with a hit; in the whole collection about 2.3% have one here.

SMILES	EWS-Fli inh	PGC1a acetyl inh	CFTR F508del cor	PAX8 inh HTS	FN deposition inh	Env fusion inh
COc1ccc(CN(C)C[C@@H]2Oc3ccc(NS(=O)(=O)c4cccs4)cc3C(=O)N([C@@H](C)CO)C[C@@H]2C)cc1	0	0	0	-	0	0
C[C@@H]1CN([C@H](C)CO)C(=O)c2cc(NS(=O)(=O)c3cccs3)ccc2O[C@@H](C)CCCCO[C@@H]1CN(C)C(=O)CCCN(C)C	0	0	0	-	-	-
Cc1cc(C)c(S(=O)(=O)Nn2cnnc2)c(C)c1	0	0	0	0	32.9	0
CN(CC(=O)Nc1cccc(F)c1)C(=O)CCCc1cccs1	0	-	0	96.8	0	-
COc1ccc(C2SCC(=O)N2CCc2ccc(OC)c(OC)c2)cc1 (stereo not drawn)	53.9	-	0	0	0	0
C[C@@H]1CN([C@@H](C)CO)S(=O)(=O)c2ccc(C3=CCCC3)cc2O[C@H]1CN(C)C	0	0	0	-	0	0
COc1cccc(/C=N/NC(=O)C(=O)Nc2ccccc2OC(F)(F)C(F)F)c1O	0	-	15.0	0	0	0
S=c1[nH]cc(-c2ccccc2)n1-c1cccc(Cl)c1	0	-	-	0	0	70.2
Cc1ccc2[nH]c(=O)c(C3C(C#N)=C(N)Oc4c3ccc3cccnc43)cc2c1 (stereo not drawn)	-	-	-	-	0	0
O=C(Nc1ccc(F)cc1)Nc1ccc(N2CCOCC2)c2nonc12	0	-	11.4	0	0	0
C[C@H](CO)N1C[C@H](C)[C@H](CN(C)C(=O)c2ccccc2)OCCCC[C@H](C)Oc2ccc(NC(=O)Nc3ccc(C(F)(F)F)cc3)cc2C1=O	0	0	0	104	-	0
COc1ccc(CCNC(=O)C2CCN(Cc3nc(-c4ccccc4F)oc3C)CC2)cc1OC	-	0	-	-	34	0
Cc1ccc(CNC(=O)c2ccc3nc4[nH]c5ccccc5c4nc3c2)cc1	-	-	-	0	0	0
COc1ccc(S(=O)(=O)N(C)C[C@@H]2OCCCC[C@@H](C)Oc3ccc(NC(=O)Nc4cccc5ccccc45)cc3C(=O)N([C@@H](C)CO)C[C@@H]2C)cc1	0	0	0	0	-	0
COc1ccc(NC(=O)N2C[C@@H](O)COC[C@@H]3O[C@@H](CC(=O)NCc4ccccc4OC)CC[C@H]32)cc1	0	0	0	0	0	-
CC(C)NC(=O)N1[C@H](CO)[C@@H]2c3ccccc3N(C(=O)C3CCC3)C[C@@H]21	0	0	0	0	0	-
C[C@H]1CCCCO[C@H](CN(C)S(=O)(=O)c2ccccc2)[C@@H](C)CN([C@@H](C)CO)C(=O)c2cc(NC(=O)Nc3ccc(C(F)(F)F)cc3)ccc2O1	0	0	0	68.5	0	0
O=[N+]([O-])c1ccc2nc(SCc3cn4cccnc4n3)[nH]c2c1	0	0	0	0	0	0
C[C@@H]1CCCCO[C@H](CN(C)Cc2ccc3c(c2)OCO3)[C@H](C)CN([C@@H](C)CO)C(=O)c2cc(NC(=O)Nc3ccc(F)cc3)ccc2O1	0	0	0	0	-	0
O=S(=O)(c1cccc(F)c1)N1CC[C@H]2[C@H](CO)Nc3ccc(-c4cccc(F)c4)cc3[C@H]21	0	0	0	0	36	-
NC(=O)c1ncn2c(=O)n(CCCl)nnc12	0	-	0	81.3	0	0
C[C@H]1CCCCO[C@@H](CN(C)Cc2ccccc2)[C@@H](C)CN([C@@H](C)CO)C(=O)c2cc(NS(=O)(=O)c3ccc(Cl)cc3)ccc2O1	0	0	0	74.8	0	0
Cn1nnc2c(C(N)=O)ncn2c1=O	0	0	0	0	0	0
COc1cc2c(c(OC)c1OC)-c1ccc(OC)c(=O)cc1[C@@H](NC(C)=O)CC2	62.5	0	0	95.8	0	0
C[C@@H]1CN([C@H](C)CO)C(=O)c2cc(NS(=O)(=O)c3ccc(F)cc3)ccc2O[C@@H](C)CCCCO[C@H]1CN(C)Cc1ccc(Cl)c(Cl)c1	0	0	0	69.5	0	0
SMILES	EWS-Fli inh	PGC1a acetyl inh	CFTR F508del cor	PAX8 inh HTS	FN deposition inh	Env fusion inh
COc1ccc(-c2nc3ccccc3s2)cc1	79	-	-	0	0	0
Cc1nn(CCO)c2nc(-c3cccs3)cc(C(F)(F)F)c12	0	-	0	160.7	0	-
O=C(CSc1nc2ccsc2c(=O)n1Cc1ccccc1)NCc1ccco1	-	0	-	-	0	0
COC(=O)c1cn(NC(=O)C2CCC(C)CC2)c(=O)c2ccccc12 (stereo not drawn)	-	0	-	0	0	0
COc1ccc(NC(=O)N(C)C[C@@H]2OCCCC[C@@H](C)Oc3ccc(NS(=O)(=O)c4ccccc4)cc3C(=O)N([C@H](C)CO)C[C@H]2C)cc1	0	0	0	0	0	0
O=C1/C(=C/C=C/c2ccco2)SC(=S)N1c1ccc(O)cc1	0	0	0	0	0	0
Cc1ccc(N(C)S(=O)(=O)c2cccc(C(=O)N(C)Cc3cnn(-c4ccccc4)c3)c2)cc1	0	-	0	0	0	63.4
CCC(C)(C)c1ccc(OCCCC[n+]2cccc(C)c2C)c(C(C)(C)CC)c1	?	0	0	97.8	0	99.2
COc1ccc(-c2csc(NC(=O)CSCc3c(C)noc3C)n2)cc1OC	0	0	0	0	0	0
O=C(Nc1ccc(OCC(F)(F)C(F)F)c(C(F)(F)F)c1)c1ccc(Cl)cc1	-	0	-	-	0	68.5
COc1ccc2c3c([nH]c2c1)[C@H](CO)N(Cc1ccc(F)cc1)CC31CN(Cc2ccccn2)C1	0	0	0	-	0	-
N#CC(Cc1cccc(CC(C#N)(c2ccccc2)c2ccccc2)c1)(c1ccccc1)c1ccccc1	0	0	0	0	0	57
COc1ccccc1/C=N/NC(=O)c1cccc(OC(F)(F)C(F)F)c1	0	-	-	0	0	0
C[C@H](NC(=O)C[C@H]1CC[C@@H](NC(=O)Cc2ccccn2)[C@@H](CO)O1)c1ccccc1	0	0	0	0	0	0
CCSC(=O)N1c2ccc(OC)cc2C=CC1C#N (stereo not drawn)	0	0	15.3	?	-	0
O=C(CCN1C(=O)c2ccccc2S1(=O)=O)Nc1ccc2c(c1)OCCO2	0	0	0	-	-	-
Cc1ccc(C)c(N2CCN(c3ncccc3[N+](=O)[O-])CC2)c1	0	0	0	61.5	0	0
Cc1ccc(C(=O)Nc2cnc3ccccc3c2)cc1	-	0	-	90	0	94
CN(CC(=O)Nc1cccc(F)c1)C(=O)Cc1ccsc1	0	0	0	0	0	0
COc1cccc(C(=O)Nc2nc3ccccc3[nH]2)c1	-	0	-	-	-	-
COc1nc(N)nc(NC(=O)c2cccs2)c1N=O	0	0	11	0	0	0
COc1ccc(Cn2c(-c3ccc(C)cc3)c[n+]3ccccc23)cc1	0	0	0	88.4	0	0
CCCCNC(=O)O[C@H]1C[C@@H]2CCN3C(=O)CCC[C@H]([C@H]1Cc1ccccc1)[C@H]23	0	-	0	0	0	56.1
CNC[C@H]1Oc2c(NC(=O)Nc3ccc(C(F)(F)F)cc3)cccc2C(=O)N([C@H](C)CO)C[C@H]1C	0	0	0	0	0	0
Cc1cc(N2CCCC2)c(F)cc1/C=C\[N+](=O)[O-]	0	0	28	0	0	0
CN1C(=O)c2cc(NC(=O)Cc3ccccc3)ccc2OC[C@@H]2O[C@@H](CC(=O)NC3CCC3)CC[C@@H]21	0	0	0	0	0	-
